These results are taken from publication PMC7669533 (International Journal of Nanomedicine, 2020).

Ends that are not written are not given here.

This assay addresses recombinant human VEGFR-2 (Homo sapiens, UniProt P35968). Put plainly: SPR binding affinity to immobilized VEGFR-2. The method, boiled down:
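Recombinant human receptor protein amine-coupled to a CM5 chip. Test peptides diluted in HBS-EP buffer and flowed over the surface at 0.0156, 0.03125, 0.0625, 0.125 and 0.25 μM, with resonance unit changes recorded. Response curves were fitted to a 1:1 Langmuir binding model to give the equilibrium dissociation constant KD.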

Sequence of recombinant human VEGFR-2 (P35968 20-1356): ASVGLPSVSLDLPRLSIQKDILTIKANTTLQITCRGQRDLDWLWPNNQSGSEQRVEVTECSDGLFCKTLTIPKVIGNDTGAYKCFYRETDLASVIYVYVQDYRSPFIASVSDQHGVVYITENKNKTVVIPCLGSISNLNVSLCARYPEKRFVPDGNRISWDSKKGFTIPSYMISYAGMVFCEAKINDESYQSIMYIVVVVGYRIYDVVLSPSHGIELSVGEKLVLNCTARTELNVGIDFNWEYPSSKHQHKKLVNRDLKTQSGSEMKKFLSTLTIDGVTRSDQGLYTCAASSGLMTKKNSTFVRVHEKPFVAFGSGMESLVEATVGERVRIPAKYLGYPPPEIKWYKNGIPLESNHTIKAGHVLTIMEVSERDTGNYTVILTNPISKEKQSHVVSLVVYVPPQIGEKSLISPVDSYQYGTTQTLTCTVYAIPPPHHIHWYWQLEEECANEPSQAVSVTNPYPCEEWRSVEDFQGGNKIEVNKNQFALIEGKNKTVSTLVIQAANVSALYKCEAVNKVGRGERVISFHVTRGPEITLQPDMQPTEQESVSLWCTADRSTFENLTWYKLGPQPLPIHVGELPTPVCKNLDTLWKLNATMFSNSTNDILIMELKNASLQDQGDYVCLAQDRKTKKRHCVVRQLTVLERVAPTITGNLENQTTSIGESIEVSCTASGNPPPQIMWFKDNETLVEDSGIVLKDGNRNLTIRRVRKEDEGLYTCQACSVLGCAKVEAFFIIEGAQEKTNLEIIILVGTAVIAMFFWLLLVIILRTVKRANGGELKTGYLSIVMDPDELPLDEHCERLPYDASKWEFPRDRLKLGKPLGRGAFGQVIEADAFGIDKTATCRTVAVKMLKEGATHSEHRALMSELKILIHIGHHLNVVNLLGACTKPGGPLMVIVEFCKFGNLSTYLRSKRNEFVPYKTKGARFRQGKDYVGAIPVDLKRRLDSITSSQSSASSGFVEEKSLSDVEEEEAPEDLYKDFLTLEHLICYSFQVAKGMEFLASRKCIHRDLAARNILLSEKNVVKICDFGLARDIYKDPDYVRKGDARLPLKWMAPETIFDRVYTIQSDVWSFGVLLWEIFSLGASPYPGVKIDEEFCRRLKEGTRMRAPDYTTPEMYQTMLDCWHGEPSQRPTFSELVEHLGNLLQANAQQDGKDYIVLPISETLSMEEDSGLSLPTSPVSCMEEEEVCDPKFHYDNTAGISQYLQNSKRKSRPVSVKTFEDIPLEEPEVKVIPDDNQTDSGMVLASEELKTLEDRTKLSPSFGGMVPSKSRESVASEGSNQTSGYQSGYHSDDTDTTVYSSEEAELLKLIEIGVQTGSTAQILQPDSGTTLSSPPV

ATWLPPRC [AT7]: the Kd was found to be 0.283 µM.

Consider `CC(C)C[C@H](NC(=O)[C@H](Cc1c[nH]c2ccccc12)NC(=O)[C@@H](NC(=O)[C@H](C)NC(=O)[C@H](CS)NC(=O)[C@H](CCCNC(=N)N)NC(=O)[C@H](CCCNC(=N)N)NC(=O)[C@H](CCCNC(=N)N)NC(=O)[C@H](CCC(N)=O)NC(=O)[C@H](CCCNC(=N)N)NC(=O)[C@H](CCCNC(=N)N)NC(=O)[C@H](CCCCN)NC(=O)[C@H](CCCCN)NC(=O)[C@@H](N)CCCNC(=N)N)[C@@H](C)O)C(=O)N1CCC[C@H]1C(=O)N1CCC[C@H]1C(=O)N[C@@H](CCCNC(=N)N)C(=O)O` [TAT-AT7], for which the Kd came to 0.0228 µM.
